This is a sample that favours compounds with a hit; in the whole collection about 2.5% have one here.
Tb MetRS inh: blocks T. brucei methionyl-tRNA synthetase activity; inhibition, % at 11.9 µM; purified T. brucei MetRS, ATP depletion, Kinase-Glo luminescence; hit rate 0.4% among 360,000;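 active = inhibition above a per-plate cutoff of the control wells' mean inhibition plus 3 SD, cut at about 5.5% in these data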
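Assay system: T. brucei methionyl-tRNA synthetase, purified | Medium: HEPES buffer with MgCl2, KCl, DTT, spermine, BSA, pyrophosphatase | Compound: 11.9 µM single point | Incubation: 15 min enzyme-compound preincubation, 2 h reaction, 10 min detection, 25 °C | Measured by: Kinase-Glo luciferase luminescence reporting remaining unconsumed ATP | Measure: % inhibition normalized to control-well medians | Replication: Singlicate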
MC4R ag barr: agonists of human melanocortin 4 receptor (MC4R) beta-arrestin. P32245. U2OS MC4R beta-arrestin complementation, luminescence; percent of melanotan II response, DMSO zero. activation, % at 8.9 µM. hit rate 0.98% among 360,000. AID 540308;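 active = activation above a per-plate cutoff, the mean activation of sample wells on that plate plus 3 SD, cut at about 8% in these data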
Target sequence (P32245 whole entry, looked up): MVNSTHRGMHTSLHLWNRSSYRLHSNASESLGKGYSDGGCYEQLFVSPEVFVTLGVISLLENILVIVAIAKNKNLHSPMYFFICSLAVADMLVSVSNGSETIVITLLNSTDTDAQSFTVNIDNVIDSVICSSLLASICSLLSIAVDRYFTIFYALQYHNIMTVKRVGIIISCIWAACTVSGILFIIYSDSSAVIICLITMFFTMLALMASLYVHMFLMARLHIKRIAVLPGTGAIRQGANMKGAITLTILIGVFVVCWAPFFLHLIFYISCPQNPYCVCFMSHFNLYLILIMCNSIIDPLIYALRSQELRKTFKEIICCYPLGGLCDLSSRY
MC4R antagonist: blocks human MC4R cAMP signaling; P32245; hit rate 0.48% among 360,000; MC4R-expressing cells, MTII-stimulated cAMP, LANCE TR-FRET; inhibition, % at 6.5 µM;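 active = inhibition above its plate's cutoff, the mean of tested wells on that plate plus 3 SD, cut at about 29% in these data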
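Material – human MC4R-expressing U2OS cells · Repeats – no replicates · Detection – TR-FRET with Eu-cAMP and labeled anti-cAMP, 671 nm · Times – compound 30 min, challenge 1 h, detection 1 h · Compound – single nominal compound dose of 6.5 µM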
NALP1 inh: blocks the NALP1 inflammasome reconstituted in yeast. S. cerevisiae NALP1/ASC/caspase-1 growth, X-gal OD620, 72 h. inhibition, % at 10 µM. hit rate 0.61% among 280,000; in the data active = inhibition mostly above about 24%, no sharp cut-off; inactive = mostly below about 32%
NALP3 yeast inh: blocks the NALP3 inflammasome reconstituted in yeast | Yeast reconstituted NLRP3/ASC/caspase-1, beta-gal luminescence, 24 h | inhibition, % at 10 µM | hit rate 0.39% among 330,000;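 active = inhibition of 50% or more; inactive = inhibition below 50%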
Bfl-1 A1 inh: inhibitors of the anti-apoptotic protein A1, read as caspase activation. hit rate 0.066% among 330,000. AID 2462. MEF A1-2A-BIM cells, Caspase-Glo 3/7 luminescence, 3 h; percent of clofoctol response, vehicle zero. caspase activation, % (concentration not given with the values);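 active = over half of replicate activation scores above 10%, or exactly half above 10 with the replicate mean above 10; inconclusive = replicate mean below 10 yet half the replicates above 10; inactive = over half of replicates below 10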
MC4R barr conf: human MC4R beta-arrestin agonism confirmation; shares compounds with MC4R ag barr; activation, % at 8.9 µM; hit rate 31% among 2,400; U2OS MC4R beta-arrestin recruitment, luminescence; scaled DMSO 0%, Melanotan II 100%; AID 602192;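 active = mean activation across replicates above the hit cutoff set in the earlier primary screen, cut at about 8% in these data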
MOR DOR agonist: OPRM1-OPRD1 heterodimer agonism counter-screen. activation, % at 9.2 µM. U2OS PathHunter beta-arrestin, beta-gal luminescence; percent of deltorphin B response, DMSO zero. AID 602194. shares compounds with MC4R ag barr. hit rate 5.8% among 2,400;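 active = mean activation across replicates exceeds the hit threshold derived in the earlier primary screen, cut at about 18% in these data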
Hits are given with their value; – = inactive; ? = inconclusive; · = no result given.

SMILES | Tb MetRS inh | MC4R ag barr | MC4R antagonist | NALP1 inh | NALP3 yeast inh | Bfl-1 A1 inh | MC4R barr conf | MOR DOR agonist
CCOc1ccc(-c2cc(C(=O)Nc3cccc(C(F)(F)F)c3)[nH]n2)c(C)c1 | – | 11 | – | · | · | · | – | –
CCn1c(O)c(/C=C2\C=NN=C2c2ccccc2)sc1=S | – | – | – | · | – | – | · | ·
COc1cccc(-c2sc3ccccc3c2-c2ccc(OCCN3CCCC3)cc2)c1 | – | 11 | – | · | – | – | 46 | –
CCC(=O)Nc1nnc(SCC(=O)c2ccc3c(c2)Cc2ccccc2-3)s1 | – | 18 | – | – | – | – | – | –
O=C(COc1cc(Cl)ccc1Cl)Nc1ccc2[nH]c(=O)[nH]c2c1 | – | 12 | – | · | – | – | – | –
Cc1cc2oc(C(=O)Nc3nonc3C)c(C)c2cc1C | – | 14 | – | – | – | – | – | –
O=C(c1cccc(C(F)(F)F)c1)C1CCCN(C(=O)/C=C/c2cnc[nH]2)C1 (stereo not drawn) | – | – | – | – | – | – | · | ·
COC(=O)[C@]1(Cc2ccccc2)N[C@H](CN(C)S(=O)(=O)c2ccc(C(C)(C)C)cc2)[C@@H]2C(=O)N(C)C(=O)[C@@H]21 | – | – | – | · | – | – | · | ·
Cc1ccc(OCCn2cc(/C=C(\C#N)C(=O)NCC3CCCO3)c3ccccc32)cc1 (stereo not drawn) | – | – | – | – | – | – | · | ·
COC(=O)c1sccc1NC(=O)c1ccc(Cl)s1 | – | 11.5 | – | – | – | – | – | –
COc1ccc(/C(C)=N/OCC(=O)N=Nc2c(O)[nH]c3ccccc23)cc1 | – | 14 | – | – | – | – | 11 | –
Cc1ccc(S(=O)(=O)N2CCN(C(=O)c3cc(-c4cccs4)nn3-c3ccccc3)CC2)cc1 | – | – | – | · | – | – | · | ·
CN(C(=O)c1cccc(NC(=O)C2CCN(C(=O)OC(C)(C)C)CC2)c1)C1CCCCC1 | – | – | – | · | – | – | · | ·
O=C(CNC(=O)c1ccc(Cl)cc1)OCn1nnc2ccccc2c1=O | – | – | – | · | – | – | · | ·
CCOc1ccccc1C(=O)NC(C(=O)NCc1ccccc1OC)C(C)C (stereo not drawn) | – | – | – | – | – | – | · | ·
CC(=O)c1cccc(NC(=O)c2cccc3c(-c4cccc(C(N)=O)c4)coc23)c1 | – | 20 | – | · | · | · | – | –
O=C(CCc1c[nH]c2ccccc12)N1CCN(S(=O)(=O)c2ccc([N+](=O)[O-])cc2)CC1 | – | – | – | · | · | · | · | ·
Cn1c(SCC(=O)c2ccc3c(c2)Cc2ccccc2-3)nnc1-c1ccccc1 | – | 11 | – | – | – | – | 9.4 | –
COc1ccc(OCC(=O)Nc2cccc(NC(=O)COc3ccc(OC)cc3)n2)cc1 | – | 13 | – | – | – | – | – | 26
CCc1nc2ccc(C(=O)NCCN3CCOCC3)cn2c1N(CC)CCOC | – | – | – | · | · | · | · | ·
Cn1c(C(=O)OCC(=O)NCc2cccs2)cc2sccc21 | – | 10 | – | – | – | – | – | –
Cc1ccccc1NC(=O)c1oc(=O)c2ccccc2c1-c1ccccc1 | – | – | – | – | – | – | · | ·
CCOP(=O)(OCC)C(NC(=O)NS(=O)(=O)c1ccc(C)cc1)c1ccccc1 (stereo not drawn) | – | – | – | – | – | – | · | ·
Cc1ccc(NC(=S)N(CCN(C)C)Cc2cc3cccc(C)c3[nH]c2=O)cc1 | – | – | – | – | – | – | · | ·
O=C(c1ccc(Cl)cc1)c1cnc(-c2ccccc2)s1 | – | – | – | – | · | · | · | ·
SMILES | Tb MetRS inh | MC4R ag barr | MC4R antagonist | NALP1 inh | NALP3 yeast inh | Bfl-1 A1 inh | MC4R barr conf | MOR DOR agonist
CC1CCCN(S(=O)(=O)c2ccc(NC(=O)Cn3nnc(-c4ccccc4F)n3)cc2)C1 (stereo not drawn) | – | – | – | – | – | – | · | ·
CC(C)c1nnc(NC(=O)CN2C(=O)c3ccccc3C2=O)s1 | – | – | – | – | – | – | · | ·
CCOC(=O)C1=C(c2ccccc2)NC(N)=NC1c1ccc(OCc2ccc(Cl)cc2)c(OC)c1 (stereo not drawn) | – | 12 | – | – | – | – | 11 | –
O=C(O)c1cccc(N2C(=O)C=CC2=O)c1 | – | – | – | · | · | · | · | ·
O=S(=O)(Nc1ccc(Cc2ccncc2)cc1)c1cccs1 | – | – | – | – | – | – | · | ·
O=S(=O)(Nc1nc(SCc2ccc(Cl)cc2)n[nH]1)c1ccccc1 | – | – | – | – | – | – | · | ·
OCCN1CCN(C(c2cccs2)c2ccc3cccnc3c2O)CC1 (stereo not drawn) | · | · | · | – | · | · | · | ·
Cc1c(CN2CCC(CO)(CCOc3ccccc3)CC2)[nH]c2c(Cl)cccc12 | – | 22 | – | – | – | – | 19 | –
CCN1C[C@@H]2[C@@H]3C(=O)N(C)C(=O)[C@@H]3[C@](C)(C1=O)N2C(=O)c1ccc(C)cc1 | – | – | – | · | · | · | · | ·
CC(C)c1ccc(NC(=O)C2CCN(c3ncnc4c3nc3n4CCCCC3)CC2)cc1 | – | 27 | – | – | – | – | – | –
c1cc2ccc3ccc(-n4cnnn4)c4ccc(c1)c2c34 | – | 31 | – | – | – | – | – | –
Cc1sc2nc(SCC(=O)Nc3ccccc3F)[nH]c(=O)c2c1C | – | 12 | – | – | – | – | – | –
O=C(N/N=C\c1ccccc1F)c1ccc(-c2ccccc2)cc1 | – | 16 | – | – | – | – | – | –
COc1ccc(CN2C(=O)CN(S(C)(=O)=O)CC2(C)C(=O)Nc2ccc3c(c2)OCCO3)cc1OC (stereo not drawn) | – | · | · | · | · | · | · | ·
CC(C)c1ccc(/C=N/NC(=O)CN(c2cccc(Cl)c2Cl)S(C)(=O)=O)cc1 | – | 22 | – | – | – | – | – | –
O=C(Nc1ccc(-c2nc3c(ccc4ccccc43)o2)cc1)c1ccco1 | – | 15 | – | – | – | – | – | –
CN(C)c1ccc(C(O)c2cc3ccccc3s2)cc1 (stereo not drawn) | – | – | – | · | · | · | · | ·
COC(=O)C1=CN(c2ccc3c(c2)OCO3)C(N)=C(C#N)C1c1cccc(F)c1 (stereo not drawn) | – | · | · | · | · | · | · | ·
CCc1nc2ccc(C(=O)N(C)CCCN(C)C)cn2c1N(CC)CCOC | – | – | – | · | · | · | · | ·
Clc1ccc(-c2cccc3nccn23)c(Cl)c1 | – | – | – | · | · | · | · | ·
COCCOc1ccc(C(F)(F)F)cc1NC(=O)c1ccc(C)cc1 | – | 15 | – | – | – | – | – | –
CCc1cc(-c2[nH]ncc2-c2ccc3c(c2)OCO3)c(O)cc1O | – | 19.4 | – | – | – | – | – | –
COc1ccc(-n2nc(C(=O)NCC(=O)Nc3ccccn3)c3ccccc3c2=O)cc1Cl | – | 15 | – | – | – | · | 24 | –

Source: PubChem BioAssay
